Where no end group is shown, it is not given here.
Key:
[1] = system: Staphylococcus aureus (S. aureus) (NCTC 10788); experiment: MIC/MBC determination; format: cell-based; settings: 37 °C, 20 h; for MBC: 10 µl from MIC wells on MHA, no colony growth; for MIC: MHB, 5 × 10^5 CFU/ml, read at 550 nm
In short: (§1)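 Bacteria grown overnight at 37 °C in MHB and diluted to 5 × 10^5 CFU/ml. Peptide stocks in PBS, two-fold from 51200 µM to 100 µM, added 1 µl per 99 µl suspension. Norfloxacin (20 mg/l) was the positive control. After 20 h at 37 °C, OD 550 nm read; MIC = no apparent growth. For MBC, 10 µl from MIC and higher wells spotted on MHA, 37 °C 20 h; lowest without colonies.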

[2] = system: Escherichia coli (E. coli) (ATCC 8739); experiment: MIC/MBC determination; format: cell-based; settings: 37 °C, 20 h; for MBC: 10 µl from MIC wells on MHA, no colony growth; for MIC: MHB, 5 × 10^5 CFU/ml, read at 550 nm
In short: as §1

MRSA (NCTC 12493) [3] = experiment: MIC/MBC determination; format: cell-based, Methicillin-resistant Staphylococcus aureus; settings: 37 °C, 20 h; for MBC: 10 µl from MIC wells on MHA, no colony growth; for MIC: MHB, 5 × 10^5 CFU/ml, read at 550 nm
In short: as §1

[4] = system: Klebsiella pneumoniae (K. pneumoniae) (ATCC 43816); experiment: MIC/MBC determination; format: cell-based; settings: 37 °C, 20 h; for MBC: 10 µl from MIC wells on MHA, no colony growth; for MIC: MHB, 5 × 10^5 CFU/ml, read at 550 nm
In short: as §1

[5] = system: Enterococcus faecium (E. faecium) (NTCC-12697); experiment: MIC/MBC determination; format: cell-based; settings: 37 °C, 20 h; for MBC: 10 µl from MIC wells on MHA, no colony growth; for MIC: MHB, 5 × 10^5 CFU/ml, read at 550 nm
In short: as §1

[6] = system: Pseudomonas aeruginosa (P. aeruginosa) (ATCC 9027); experiment: MIC/MBC determination; format: cell-based; settings: 37 °C, 20 h; for MBC: 10 µl from MIC wells on MHA, no colony growth; for MIC: MHB, 5 × 10^5 CFU/ml, read at 550 nm
In short: as §1

MRSA (BO38 V1S1 A) = experiment: MIC/MBC determination; format: cell-based, Methicillin-resistant Staphylococcus aureus; settings: 37 °C, 20 h; for MBC: 10 µl from MIC wells on MHA, no colony growth; for MIC: MHB, 5 × 10^5 CFU/ml, read at 550 nm
In short: as §1

MRSA (BO42 V2E1 A) = experiment: MIC/MBC determination; format: cell-based, Methicillin-resistant Staphylococcus aureus; settings: 37 °C, 20 h; for MBC: 10 µl from MIC wells on MHA, no colony growth; for MIC: MHB, 5 × 10^5 CFU/ml, read at 550 nm
In short: as §1

MRSA (ATCC BAA 1707) = experiment: MIC/MBC determination; format: cell-based, Methicillin-resistant Staphylococcus aureus; settings: 37 °C, 20 h; for MBC: 10 µl from MIC wells on MHA, no colony growth; for MIC: MHB, 5 × 10^5 CFU/ml, read at 550 nm
In short: as §1

[7] = system: human keratinocyte cell line HaCaT; experiment: Lactate dehydrogenase; format: cell-based; settings: HaCaT cells, 100 μM peptide, 24 h, compared to the positive control
In short: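 Peptide added at 100 µM to 1 µM for 24 h. Lysis buffer gave maximum LDH; after 45 min, supernatant reacted 30 min dark at room temperature, then stopped. Absorbance read at 490 and 680 nm. Release expressed as percent of 1% Triton X-100, PBS negative; nine replicates from three experiments, mean ± SEM.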

S. aureus (NCTC 10788) = experiment: Condition sensitivity assay; format: cell-based, Staphylococcus aureus
MRSA (NCTC 12493) [8] = experiment: Condition sensitivity assay; format: cell-based, Methicillin-resistant Staphylococcus aureus

Substance | MBC [1] | MIC [1] | MBC [2] | MIC [2] | MBC (MRSA (NCTC 12493) [3]) | MIC (MRSA (NCTC 12493) [3]) | MBC [4] | MIC [4] | MBC [5] | MIC [5] | MBC [6] | MIC [6] | MBC (MRSA (BO38 V1S1 A)) | MIC (MRSA (BO38 V1S1 A)) | MBC (MRSA (BO42 V2E1 A)) | MIC (MRSA (BO42 V2E1 A)) | MBC (MRSA (ATCC BAA 1707)) | MIC (MRSA (ATCC BAA 1707)) | MIC (S. aureus (NCTC 10788); MHB with 6 μM NH4Cl) | MIC (S. aureus (NCTC 10788); MHB with 1 mM MgCl2) | other results
GVIFNALKGVAKTVAAQLLKK-NH2 [GV21] | 4 µM | 2 µM | 8 µM | 4 µM | 4 µM | 4 µM | 16 µM | 16 µM | 8 µM | 4 µM | 16 µM | 16 µM | 8 µM | 8 µM | 16 µM | 8 µM | 8 µM | 4 µM | 2 µM | 2 µM | LDH release rate (maximum) [7]: 22.36%; MIC (S. aureus (NCTC 10788); MHB with 2.5 mM CaCl2): 2 µM; MIC (S. aureus (NCTC 10788); MHB with 4 mM FeCl3): 2 µM; MIC (S. aureus (NCTC 10788); MHB with 4.5 mM KCl): 2 µM; MIC (S. aureus (NCTC 10788); MHB with 8 mM ZnCl2): 2 µM; MIC (S. aureus (NCTC 10788); MHB with 150 mM NaCl): 2 µM; MIC (S. aureus (NCTC 10788); MHB with 10% horse serum): 2 µM; MIC (S. aureus (NCTC 10788); PBS (no added salt)): 2 µM; MIC (MRSA (NCTC 12493) [8]; MHB with 6 μM NH4Cl): 4 µM; MIC (MRSA (NCTC 12493) [8]; MHB with 1 mM MgCl2): 4 µM; MIC (MRSA (NCTC 12493) [8]; MHB with 2.5 mM CaCl2): 4 µM; MIC (MRSA (NCTC 12493) [8]; MHB with 4 mM FeCl3): 4 µM; MIC (MRSA (NCTC 12493) [8]; MHB with 4.5 mM KCl): 4 µM; MIC (MRSA (NCTC 12493) [8]; MHB with 8 mM ZnCl2): 4 µM; MIC (MRSA (NCTC 12493) [8]; MHB with 150 mM NaCl): 4 µM; MIC (MRSA (NCTC 12493) [8]; MHB with 10% horse serum): 4 µM; MIC (MRSA (NCTC 12493) [8]; PBS (no added salt)): 4 µM
GVIFNALK-NH2 [GV8] | > 512 µM | > 512 µM | > 512 µM | > 512 µM | > 512 µM | > 512 µM | > 512 µM | > 512 µM | > 512 µM | > 512 µM | > 512 µM | > 512 µM | > 512 µM | > 512 µM | > 512 µM | > 512 µM | > 512 µM | > 512 µM | – | – | –
GVIFNALKGVAK-NH2 [GV12] | > 512 µM | > 512 µM | > 512 µM | > 512 µM | > 512 µM | > 512 µM | > 512 µM | > 512 µM | > 512 µM | > 512 µM | > 512 µM | > 512 µM | > 512 µM | > 512 µM | > 512 µM | > 512 µM | > 512 µM | > 512 µM | – | – | –
TVAAQLLKKAR-NH2 [GV11] | > 512 µM | > 512 µM | > 512 µM | > 512 µM | > 512 µM | > 512 µM | > 512 µM | > 512 µM | > 512 µM | > 512 µM | > 512 µM | > 512 µM | > 512 µM | > 512 µM | > 512 µM | > 512 µM | > 512 µM | > 512 µM | – | – | –
GVIFNALKGVAKTVAAQLLK-NH2 [GV20] | 8 µM | 4 µM | 32 µM | 8 µM | 8 µM | 8 µM | 64 µM | 32 µM | 64 µM | 16 µM | 64 µM | 32 µM | 32 µM | 16 µM | 64 µM | 32 µM | 32 µM | 16 µM | 4 µM | 4 µM | MIC (S. aureus (NCTC 10788); MHB with 2.5 mM CaCl2): 4 µM; MIC (S. aureus (NCTC 10788); MHB with 4 mM FeCl3): 4 µM; MIC (S. aureus (NCTC 10788); MHB with 4.5 mM KCl): 8 µM; MIC (S. aureus (NCTC 10788); MHB with 8 mM ZnCl2): 4 µM; MIC (S. aureus (NCTC 10788); MHB with 150 mM NaCl): 4 µM; MIC (S. aureus (NCTC 10788); MHB with 10% horse serum): 8 µM; MIC (S. aureus (NCTC 10788); PBS (no added salt)): 4 µM; MIC (MRSA (NCTC 12493) [8]; MHB with 6 μM NH4Cl): 8 µM; MIC (MRSA (NCTC 12493) [8]; MHB with 1 mM MgCl2): 8 µM; MIC (MRSA (NCTC 12493) [8]; MHB with 2.5 mM CaCl2): 16 µM; MIC (MRSA (NCTC 12493) [8]; MHB with 4 mM FeCl3): 8 µM; MIC (MRSA (NCTC 12493) [8]; MHB with 4.5 mM KCl): 16 µM; MIC (MRSA (NCTC 12493) [8]; MHB with 8 mM ZnCl2): 8 µM; MIC (MRSA (NCTC 12493) [8]; MHB with 150 mM NaCl): 8 µM; MIC (MRSA (NCTC 12493) [8]; MHB with 10% horse serum): 16 µM; MIC (MRSA (NCTC 12493) [8]; PBS (no added salt)): 8 µM
GVIFNALKGVAKTVAAQLLKKAR-NH2 [GV23] | 16 µM | 2 µM | 8 µM | 4 µM | 2 µM | 2 µM | 64 µM | 32 µM | 16 µM | 16 µM | 16 µM | 16 µM | 8 µM | 2 µM | 8 µM | 8 µM | 8 µM | 8 µM | 2 µM | 2 µM | MIC (S. aureus (NCTC 10788); MHB with 2.5 mM CaCl2): 2 µM; MIC (S. aureus (NCTC 10788); MHB with 4 mM FeCl3): 2 µM; MIC (S. aureus (NCTC 10788); MHB with 4.5 mM KCl): 2 µM; MIC (S. aureus (NCTC 10788); MHB with 8 mM ZnCl2): 2 µM; MIC (S. aureus (NCTC 10788); MHB with 150 mM NaCl): 2 µM; MIC (S. aureus (NCTC 10788); MHB with 10% horse serum): 2 µM; MIC (S. aureus (NCTC 10788); PBS (no added salt)): 2 µM; MIC (MRSA (NCTC 12493) [8]; MHB with 6 μM NH4Cl): 4 µM; MIC (MRSA (NCTC 12493) [8]; MHB with 1 mM MgCl2): 4 µM; MIC (MRSA (NCTC 12493) [8]; MHB with 2.5 mM CaCl2): 2 µM; MIC (MRSA (NCTC 12493) [8]; MHB with 4 mM FeCl3): 2 µM; MIC (MRSA (NCTC 12493) [8]; MHB with 4.5 mM KCl): 2 µM; MIC (MRSA (NCTC 12493) [8]; MHB with 8 mM ZnCl2): 2 µM; MIC (MRSA (NCTC 12493) [8]; MHB with 150 mM NaCl): 2 µM; MIC (MRSA (NCTC 12493) [8]; MHB with 10% horse serum): 2 µM; MIC (MRSA (NCTC 12493) [8]; PBS (no added salt)): 2 µM

— publication PMC8441110 (Computational and Structural Biotechnology Journal, 2021)
